For the experiment, the target named is Sodium-dependent noradrenaline transporter (Homo sapiens, UniProt P23975). The experiment is described as follows: Displacement of [3H]nisoxetine from human NET expressed in COS7 cells. It is filed as cell-based. The settings on record: COS-7. In outline: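 Membranes from COS-7 cells transfected with human NET were incubated with [3H]nisoxetine (4.3 nM) with or without peptide (1 nM to 100 μM, triplicate) for 1 h at RT. Filter-retained radioactivity was counted by liquid scintillation, and values are given as pIC50. Data are means of 2–5 experiments in triplicate; peptide concentration was set by calibrated HPLC at 214 nm.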
Sodium-dependent noradrenaline transporter, sequence (P23975 whole entry): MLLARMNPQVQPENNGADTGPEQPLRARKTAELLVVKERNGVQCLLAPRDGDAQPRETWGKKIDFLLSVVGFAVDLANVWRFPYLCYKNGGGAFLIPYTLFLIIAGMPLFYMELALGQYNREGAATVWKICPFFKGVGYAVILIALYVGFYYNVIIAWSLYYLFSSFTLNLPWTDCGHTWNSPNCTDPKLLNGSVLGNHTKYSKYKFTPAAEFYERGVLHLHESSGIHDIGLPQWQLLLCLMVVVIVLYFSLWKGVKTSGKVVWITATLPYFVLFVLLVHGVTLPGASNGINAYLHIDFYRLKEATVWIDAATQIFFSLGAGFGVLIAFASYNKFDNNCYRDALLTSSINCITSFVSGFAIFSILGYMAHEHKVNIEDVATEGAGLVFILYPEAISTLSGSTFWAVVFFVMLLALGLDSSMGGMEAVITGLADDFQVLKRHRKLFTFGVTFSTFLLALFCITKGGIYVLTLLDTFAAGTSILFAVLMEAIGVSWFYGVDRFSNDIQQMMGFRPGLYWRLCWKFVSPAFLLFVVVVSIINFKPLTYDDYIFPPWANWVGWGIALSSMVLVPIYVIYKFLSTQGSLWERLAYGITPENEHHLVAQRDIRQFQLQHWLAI

Activity calls are given as the source filed them. The rule behind the calls is not given here. Where a SMILES comes first, the peptide text is derived from it. Bridges are numbered along the chain shown (N, C = ends). [ ]: non-standard residue; d: D form. Pro(3S-OH) = O=C(O)[C@H]1NCC[C@@H]1O; Cha = N[C@@H](CC1CCCCC1)C(=O)O; pGlu = O=C1CC[C@@H](C(=O)O)N1

With `CC[C@H](C)[C@@H]1NC(=O)CNC(=O)[C@@H]2CSSC[C@H](NC(=O)[C@H](CC(C)C)NC(=O)[C@H](CCCCN)NC1=O)C(=O)N[C@@H](Cc1cnc[nH]1)C(=O)N1CC[C@H](O)[C@H]1C(=O)N[C@H](C(=O)O)CSSC[C@H](NC(=O)[C@@H](NC(=O)CNC(=O)[C@@H]1CCC(=O)N1)C(C)C)C(=O)N2`, the result was inactive.
In the case of `CC(C)C[C@@H]1NC(=O)[C@H](CCCCN)NC(=O)[C@H](CCCNC(=N)N)NC(=O)CNC(=O)[C@@H]2CSSC[C@H](NC1=O)C(=O)N[C@@H](Cc1cnc[nH]1)C(=O)N1CC[C@H](O)[C@H]1C(=O)N[C@H](C(=O)O)CSSC[C@H](NC(=O)[C@@H](NC(=O)CNC(=O)[C@@H]1CCC(=O)N1)C(C)C)C(=O)N2` ([pGlu]GVCCGRKLCH[Pro(3S-OH)]C-OH; disulfide 4-13, 5-10), the result was inactive.
For the compound `CC(C)C[C@@H]1NC(=O)[C@H](CCCCN)NC(=O)[C@H](CCC(=O)O)NC(=O)CNC(=O)[C@@H]2CSSC[C@H](NC1=O)C(=O)N[C@@H](Cc1cnc[nH]1)C(=O)N1CC[C@H](O)[C@H]1C(=O)N[C@H](C(=O)O)CSSC[C@H](NC(=O)[C@@H](NC(=O)CNC(=O)[C@@H]1CCC(=O)N1)C(C)C)C(=O)N2`, the result was inactive.
In the case of `CC(C)C[C@@H]1NC(=O)[C@H](CCCCN)NC(=O)[C@H](Cc2c[nH]c3ccccc23)NC(=O)CNC(=O)[C@@H]2CSSC[C@H](NC1=O)C(=O)N[C@@H](Cc1cnc[nH]1)C(=O)N1CC[C@H](O)[C@H]1C(=O)N[C@H](C(=O)O)CSSC[C@H](NC(=O)[C@@H](NC(=O)CNC(=O)[C@@H]1CCC(=O)N1)C(C)C)C(=O)N2`, the result was inactive.
On to `CC(C)C[C@@H]1NC(=O)[C@H](CCCCN)NC(=O)[C@H](CCC(N)=O)NC(=O)CNC(=O)[C@@H]2CSSC[C@H](NC1=O)C(=O)N[C@@H](Cc1cnc[nH]1)C(=O)N1CC[C@H](O)[C@H]1C(=O)N[C@H](C(=O)O)CSSC[C@H](NC(=O)[C@@H](NC(=O)CNC(=O)[C@@H]1CCC(=O)N1)C(C)C)C(=O)N2` ([pGlu]GVCCGQKLCH[Pro(3S-OH)]C-OH; disulfide 4-13, 5-10), for which the result was inactive.
As to `CC(C)[C@H](NC(=O)CNC(=O)[C@@H]1CCC(=O)N1)C(=O)N[C@H]1CSSC[C@@H](C(=O)O)NC(=O)[C@@H]2[C@@H](O)CCN2C(=O)[C@H](Cc2cnc[nH]2)NC(=O)[C@@H]2CSSC[C@H](NC1=O)C(=O)NCC(=O)N[C@@H](Cc1ccc(O)cc1)C(=O)N[C@@H](CCCCN)C(=O)N[C@@H](C(C)C)C(=O)N2` ([pGlu]GVCCGYKVCH[Pro(3S-OH)]C-OH; disulfide 4-13, 5-10), the result was inactive.
As for `CC(C)C[C@@H]1NC(=O)[C@H](CCCCN)NC(=O)[C@H](Cc2ccc(O)cc2)NC(=O)CNC(=O)[C@@H]2CSSC[C@H](NC1=O)C(=O)N[C@@H](Cc1cccc3ccccc13)C(=O)N1CC[C@H](O)[C@H]1C(=O)N[C@H](C(=O)O)CSSC[C@H](NC(=O)[C@@H](NC(=O)CNC(=O)[C@@H]1CCC(=O)N1)C(C)C)C(=O)N2`, the outcome was Active.
Regarding `CC(C)C[C@@H]1NC(=O)[C@H](CCCCN)NC(=O)[C@H](Cc2ccc(O)cc2)NC(=O)CNC(=O)[C@H]2CSSC[C@@H](NC1=O)C(=O)N[C@@H](Cc1cnc[nH]1)C(=O)N1CC[C@H](O)[C@H]1C(=O)N[C@H](C(=O)O)CSSC[C@H](NC(=O)[C@@H](NC(=O)CNC(=O)[C@@H]1CCC(=O)N1)C(C)C)C(=O)N2`, the outcome was inactive.
Take `COc1ccc(C[C@@H]2NC(=O)CNC(=O)[C@@H]3CSSC[C@H](NC(=O)[C@H](CC4CCCCC4)NC(=O)[C@H](CCCCN)NC(=O)[C@H](Cc4ccc(O)cc4)NC2=O)C(=O)N[C@@H](Cc2c[nH]c4ccccc24)C(=O)N2CC[C@H](O)[C@H]2C(=O)N[C@H](C(=O)O)CSSC[C@H](NC(=O)[C@@H](NC(=O)CNC(=O)[C@@H]2CCC(=O)N2)C(C)C)C(=O)N3)cc1` ([pGlu]GVCCGY(Me)YK[Cha]CW[Pro(3S-OH)]C-OH; disulfide 4-14, 5-11): the result was Active.

Source of the values: ChEMBL document CHEMBL1154792, “chi-Conopeptide pharmacophore development: toward a novel class of norepinephrine transporter inhibitor (Xen2174) for pain” (J Med Chem, 2009).
